The test system of one test is PC-3. The experiment in a line: Antiproliferative activity against human PC3 cells assessed as reduction in cell viability by MTT assay. Type of test: functional, cell-based. (In general: Tetrazolium assays rely on reduction of a dye to a coloured formazan, in cell work by metabolically active cells.)
The subject of test [1] is HCT-116. The experiment in a line: Antiproliferative activity against human HCT116 cells assessed as reduction in cell viability by MTT assay. Type of test: functional, cell-based.
A further test has as its system A549. Description: Antiproliferative activity against human A549 cells assessed as reduction in cell viability by MTT assay. Format: functional, cell-based.
The test system of test [2] is HCT-116. Description: Induction of apoptosis in human HCT116 cells assessed as late apoptotic cells at 3 uM incubated for 24 hrs by annexin V FITC and propidium iodide staining based flow cytometry analysis (reference value: 11 %). Format: functional. In general terms: In flow cytometry, cells or beads pass a laser one at a time.
The subject of test [3] is HCT-116. The experiment in a line: Induction of cell cycle arrest in human HCT116 cells assessed as G1 phase at 0.33 uM incubated for 24 hrs by annexin V and propidium iodide staining based flow cytometry analysis (reference value: 61.81 %). Type of test: functional. Summed up:
(§1)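 HCT116 cells treated 24 h at 0.33, 1.0 or 9.0 µM alongside a non-treated control. Cells were fixed, stained with Annexin-V and propidium iodide, and DNA content was measured by flow cytometry. Percentages of cells in G1, S and G2 phases were quantified.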

Test [4] has as its system HCT-116. The experiment in a line: Induction of cell cycle arrest in human HCT116 cells assessed as S phase at 9 uM incubated for 24 hrs by annexin V and propidium iodide staining based flow cytometry analysis (reference value: 16.08 %). Type of test: functional. Summed up: as §1
The test system of test [5] is HCT-116. Description: Induction of cell cycle arrest in human HCT116 cells assessed as S phase at 1 uM incubated for 24 hrs by annexin V and propidium iodide staining based flow cytometry analysis (reference value: 16.08 %). Format: functional. Summed up: as §1
In test [6] the test system is HCT-116. Description: Induction of apoptosis in human HCT116 cells assessed as viable cells at 3 uM incubated for 24 hrs by annexin V FITC and propidium iodide staining based flow cytometry analysis (reference value: 80.9 %). The note with it: HCT-116, 24 h, read-out: Activity. Type of test: functional.
Test [7] has as its system HCT-116. The experiment in a line: Induction of cell cycle arrest in human HCT116 cells assessed as G1 phase at 9 uM incubated for 24 hrs by annexin V and propidium iodide staining based flow cytometry analysis (reference value: 61.81 %). Type of test: functional. Summed up: as §1
The test system of test [8] is HCT-116. Description: Induction of apoptosis in human HCT116 cells assessed as viable cells at 1 uM incubated for 24 hrs by annexin V FITC and propidium iodide staining based flow cytometry analysis (reference value: 80.9 %). Type of test: functional. The following applies: HCT-116, 24 h, read-out: Activity.
For test [9], the system named is HCT-116. The experiment in a line: Induction of apoptosis in human HCT116 cells assessed as early apoptotic cells at 1 uM incubated for 24 hrs by annexin V FITC and propidium iodide staining based flow cytometry analysis (reference value: 7.9%). Type of test: functional.
Test [10] concerns HCT-116. Description: Induction of apoptosis in human HCT116 cells assessed as viable cells at 9 uM incubated for 24 hrs by annexin V FITC and propidium iodide staining based flow cytometry analysis (reference value: 80.9 %). The following applies: HCT-116, 24 h, read-out: Activity. Type of test: functional.
Test [11] has as its system HCT-116. Description: Induction of cell cycle arrest in human HCT116 cells assessed as S phase at 0.33 uM incubated for 24 hrs by annexin V and propidium iodide staining based flow cytometry analysis (reference value: 16.08 %). Type of test: functional. In outline: as §1
In test [12] the test system is HCT-116. The experiment in a line: Induction of cell cycle arrest in human HCT116 cells assessed as G1 phase at 1 uM incubated for 24 hrs by annexin V and propidium iodide staining based flow cytometry analysis (reference value: 61.81 %). Type of test: functional. Summed up: as §1
Test [13] relates to HCT-116. The experiment in a line: Induction of apoptosis in human HCT116 cells assessed as late apoptotic cells at 1 uM incubated for 24 hrs by annexin V FITC and propidium iodide staining based flow cytometry analysis (reference value: 11 %). Type of test: functional.
Test [14] has as its system HCT-116. Description: Induction of apoptosis in human HCT116 cells assessed as early apoptotic cells at 9 uM incubated for 24 hrs by annexin V FITC and propidium iodide staining based flow cytometry analysis (reference value: 7.9 %). Format: functional.
In test [15] the test system is HCT-116. Description: Induction of apoptosis in human HCT116 cells assessed as necrotic cells at 1 uM incubated for 24 hrs by annexin V FITC and propidium iodide staining based flow cytometry analysis (reference value: 0.2 %). Type of test: functional.
In test [16] the test system is HCT-116. Description: Induction of apoptosis in human HCT116 cells incubated for 24 hrs by annexin V FITC and propidium iodide staining based flow cytometry analysis. Type of test: functional, cell-based.
The subject of test [17] is HCT-116. The experiment in a line: Induction of apoptosis in human HCT116 cells assessed as necrotic cells at 9 uM incubated for 24 hrs by annexin V FITC and propidium iodide staining based flow cytometry analysis (reference value: 0.2 %). Format: functional.
Test [18] concerns HCT-116. The experiment in a line: Induction of cell cycle arrest in human HCT116 cells assessed as G2 phase at 0.33 uM incubated for 24 hrs by annexin V and propidium iodide staining based flow cytometry analysis (reference value: 22.11 %). Format: functional. Summed up:
as §1

The subject of test [19] is HCT-116. The experiment in a line: Induction of apoptosis in human HCT116 cells assessed as early apoptotic cells at 3 uM incubated for 24 hrs by annexin V FITC and propidium iodide staining based flow cytometry analysis (reference value: 7.9 %). Type of test: functional.
For test [20], the system named is HCT-116. Description: Induction of apoptosis in human HCT116 cells assessed as necrotic cells at 3 uM incubated for 24 hrs by annexin V FITC and propidium iodide staining based flow cytometry analysis (reference value: 0.2 %). Type of test: functional.
Test [21] deals with HCT-116. The experiment in a line: Induction of cell cycle arrest in human HCT116 cells assessed as G2 phase at 9 uM incubated for 24 hrs by annexin V and propidium iodide staining based flow cytometry analysis (reference value: 22.11 %). Type of test: functional. Summed up: as §1
Test [22] concerns HCT-116. The experiment in a line: Induction of cell cycle arrest in human HCT116 cells assessed as G2 phase at 1 uM incubated for 24 hrs by annexin V and propidium iodide staining based flow cytometry analysis (reference value: 22.11 %). Format: functional. In outline: as §1
Test [23] relates to HCT-116. The experiment in a line: Inhibition of cell migration in human HCT116 cells assessed as inhibition of wound healing rate measured upto 48 hrs by phase contrast microscopy. Format: functional, cell-based. Summed up: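 Wound-healing scratch assay in HCT116 monolayers treated at 0.3 and 3 µM versus blank control. Phase-contrast images were taken at 0, 24 and 48 h, and the wound-healing rate was assessed.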

For test [24], the system named is HCT-116. Description: Induction of apoptosis in human HCT116 cells assessed as late apoptotic cells at 9 uM incubated for 24 hrs by annexin V FITC and propidium iodide staining based flow cytometry analysis (reference value: 11 %). Type of test: functional.
In test [25] the test system is HCT-116. The experiment in a line: Induction of apoptosis in human HCT116 cells assessed as total apoptotic cells at 9 uM incubated for 24 hrs by annexin V FITC and propidium iodide staining based flow cytometry analysis (reference value: 18.9%). Format: functional.

One may read the IC50 as the point on the concentration scale where inhibition reaches its midpoint.

Take `Cc1cc(C)c(/C=N/Nc2ncc3c(n2)n(C2CCCC2)c(=O)c(=O)n3C)c(C)c1`: the IC50 in the test on PC-3 was found to be 13.9 µM; with HCT-116 [1], 7.92 µM; with A549, 12 µM.
The corresponding values for `Cn1c(=O)c(=O)n(C2CCCC2)c2nc(N/N=C/c3ccc(F)cc3F)ncc21` are 13.2 µM, 19.8 µM and 18.3 µM.
The corresponding values for `Cn1c(=O)c(=O)n(C2CCCC2)c2nc(N/N=C/c3cccc(Cl)c3Cl)ncc21` are 17.2 µM, 26.4 µM and 39.1 µM.
For the molecule `Cn1c(=O)c(=O)n(C2CCCC2)c2nc(N/N=C/c3cc(C(F)(F)F)cc(C(F)(F)F)c3)ncc21`, the Activity in the test on HCT-116 [2] is recorded as 12.2%; in the test with HCT-116 [3], 62.69%; in the test on HCT-116 [4] it was 11.41%; in the test on HCT-116 [5], 16.56%; in the test with HCT-116 [7], 67.2%; with HCT-116 [9] it was 10.3%. Further, the Activity with HCT-116 [11] was 20%; in the test on HCT-116 [12], 65.46%; in the test with HCT-116 [13] it was 11.1%; in the test on HCT-116 [14], 20.3%; with HCT-116 [15], 0.5%; with HCT-116 [16], “Dose-dependent effect”. The Activity with HCT-116 [17] was 0.4%; in the test with HCT-116 [18] it was 17.31%; in the test on HCT-116 [19], 10.2%; in the test on HCT-116 [20], 0.2%; in the test with HCT-116 [21] it was 21.39%; with HCT-116 [22], 17.98%. Moreover, the Activity in the test on HCT-116 [24] came out at 18%; in the test on HCT-116 [25], 38.3%. In addition, the viability at 3 µM with HCT-116 [6] is 77.4%. For the same molecule, the viability at 1 µM with HCT-116 [8] amounted to 78.1%. In the test on HCT-116 [10], the viability at 9 µM is 61.3%. In addition, the half-maximal inhibitory concentration (IC50) was found to be 8.2 µM in the test with PC-3, 4.36 µM with HCT-116 [1] and 3.23 µM with A549. Further, the inhibition result with HCT-116 [23] is “Dose-dependent effect”.
`Cn1c(=O)c(=O)n(C2CCCC2)c2nc(N/N=C/c3cccc(O)c3)ncc21`: the IC50 in the test on PC-3 was 36.3 µM; in the test with HCT-116 [1] it was 37.2 µM; in the test on A549 it was greater than 100 µM.
The corresponding values for `COc1cccc(/C=N/Nc2ncc3c(n2)n(C2CCCC2)c(=O)c(=O)n3C)c1` are 20.7 µM, 45.8 µM and 27.4 µM.
The corresponding values for `Cn1c(=O)c(=O)n(C2CCCC2)c2nc(N/N=C/c3ccc(F)cc3Br)ncc21` are 9.25 µM, 8.39 µM and 6.59 µM.
The corresponding values for `Cn1c(=O)c(=O)n(C2CCCC2)c2nc(N/N=C/c3cccc([N+](=O)[O-])c3)ncc21` are 20.3 µM, 15.2 µM and 12.3 µM.
For the molecule `Cn1c(=O)c(=O)n(C2CCCC2)c2nc(N/N=C/c3ccccc3Cl)ncc21`, the IC50 in the test with PC-3 stood at 16.3 µM; in the test on HCT-116 [1], 14 µM; in the test with A549 it was 9.86 µM.
The corresponding values for `COc1ccc(/C=N/Nc2ncc3c(n2)n(C2CCCC2)c(=O)c(=O)n3C)cc1` are 26.2 µM, 36.1 µM and greater than 100 µM.
The corresponding values for `Cc1ccc(/C=N/Nc2ncc3c(n2)n(C2CCCC2)c(=O)c(=O)n3C)cc1C` are 39 µM, 62.9 µM and 30.2 µM.
On to `Cc1cccc(/C=N/Nc2ncc3c(n2)n(C2CCCC2)c(=O)c(=O)n3C)c1`, for which the IC50 is 53.6 µM in the test with PC-3, greater than 100 µM in the test on HCT-116 [1] and 34.5 µM in the test on A549.
Regarding `Cn1c(=O)c(=O)n(C2CCCC2)c2nc(N/N=C/c3ccc(O)cc3)ncc21`, the figures for the IC50 in the test with PC-3, in the test with HCT-116 [1] and with A549 were greater than 100 µM, 72.5 µM and greater than 100 µM, respectively.
With `Cn1c(=O)c(=O)n(C2CCCC2)c2nc(N/N=C/c3ccccc3F)ncc21`, the values for the IC50 with PC-3, in the test on HCT-116 [1] and in the test on A549 were 27.6 µM, 20.7 µM and 31.2 µM, respectively.
The corresponding values for `CSc1ccc(/C=N/Nc2ncc3c(n2)n(C2CCCC2)c(=O)c(=O)n3C)cc1` are 21 µM, 9.01 µM and 14.1 µM.

Values taken from ChEMBL document CHEMBL4622944 (Bioorg Med Chem Lett, 2020).
